Assay outcomes deposited in PubChem BioAssay by several laboratories.
PG9 Ab binder = PG9 antibody binding by small molecule. TR-FRET gp120-PG9 antibody binding. inhibition, % at 6.7 µM. 360,000 compounds, 0.43% hits; in the data active means inhibition above about 8.5%
Rin1 Abl inh = inhibitors of human Rin1-Abl protein interaction; 360,000 compounds, 0.4% hits; TR-FRET Rin1/Abl binding, biochemical; P00519+Q13671; inhibition, % at 7.35 µM; in the data active means inhibition above about 5%, passing the limit was not always enough
Tb MetRS inh = Trypanosoma brucei MetRS inhibition | 360,000 compounds, 0.4% hits | inhibition, % at 11.9 µM | purified T. brucei MetRS, ATP depletion, Kinase-Glo luminescence | AID 624268;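 active means inhibition above a per-plate cutoff of the control wells' mean inhibition plus 3 SD, cut at about 5.5% in these data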;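 further: 0% = DMSO wells median and 100% = median of wells with control inhibitor compound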
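Test system – parasite MetRS enzyme · Reagent – substrates ATP, L-methionine and bulk Escherichia coli tRNA · Doses – 11.9 µM compound single dose, 0.9% DMSO · Times – 15 min enzyme-compound preincubation, 2 h reaction, 10 min detection, 25 °C · Signal – Kinase-Glo luminescence, ATP depletion format · Controls – DMSO-only wells as low control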
Rev-erbA mod = modulates human Rev-erb alpha binding to DNA; 370,000 compounds, 0.79% hits; activity, % at 10 µM; Rev-erbα–FITC-DNA binding, fluorescence polarization, 90 min; P20393;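 active means activity above about 14%, limit read from the data; passing the limit was not always enough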;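 further: 0% = DMSO wells with 35 nM protein and 100% = DMSO wells with 750 nM protein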
Tb MetRS conf = Trypanosoma brucei MetRS inhibition confirmed; shares compounds with Tb MetRS inh; T. brucei MetRS enzyme, luminescence (ATP depletion); inhibition, % at 11.9 µM; 1,400 compounds, 93% hits; AID 624412; in the data active means inhibition above about 7%
Jurkat tox = kills Jurkat cells in T. brucei MetRS counterscreen. shares compounds with Tb MetRS inh. Jurkat cells viability, ATP luminescence. inhibition, % at 8.3 µM. 1,400 compounds, 12% hits; in the data active means inhibition above about 15%;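 further: 0% = vehicle and 100% = reference inhibitor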
Tb MetRS inh FP = inhibits T. brucei methionyl tRNA synthetase in orthogonal FP test. shares compounds with Tb MetRS inh. purified T. brucei MetRS, fluorescence polarization. inhibition, % at 11.9 µM. 1,400 compounds, 44% hits. AID 651607; in the data active means inhibition above about 17%;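 further: 0% = vehicle wells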
An asterisk follows results filed as active; . = no result given. Only some compounds are listed: those with a hit (about 1.8% of all), similar ones and a draw of the others.

SMILES	PG9 Ab binder	Rin1 Abl inh	Tb MetRS inh	Rev-erbA mod	Tb MetRS conf	Jurkat tox	Tb MetRS inh FP
CC(C(=O)Nc1ccc(O)cc1)c1cccc(C(=O)c2ccccc2)c1 (configuration not stated)	-2.1	0.7	21.8*	6.5	30.1*	18.8*	31.3*
CCN(c1ccc(NC(=O)CCc2nc3sc4c(c3c(=O)[nH]2)CCCC4)cc1)C(C)C	-0.4	0.1	-0.2	-6.4	.	.	.
COC(=O)c1ccc(NC(=O)CNC(=O)c2sc3ccccc3c2Cl)cc1	-0.5	-1.3	-0.2	11.8	.	.	.
NS(=O)(=O)c1cccc(NC(=O)CN2CCc3ccccc32)c1	-0.9	0.8	9.2*	3.1	9.7*	11.1	6.4
Cc1cccc(OCCCC(=O)Nc2ccc(Br)cc2)c1	1.1	1.8	34.1*	3.8	44.8*	-0.2	34.4*
CCn1c(C(=O)N2CCC(C(=O)NCc3ccc(OC)cc3)CC2)cc2sccc21	0.0	-3.8	0.1	-2.8	.	.	.
O=C(Nc1ccccc1Cl)c1c(F)c(F)c(F)c(F)c1F	0.1	-1.9	-0.9	-5.5	.	.	.
O=C(CSc1nc2ccccc2[nH]1)NCCc1ccc(Cl)cc1	-0.6	-0.6	32.3*	14.0	37.2*	1.1	17.2*
O=C(Cc1ccccc1)N/N=C/c1cccn1-c1ccc([N+](=O)[O-])cc1	-0.6	0.4	13.0*	-2.7	34.5*	-1.5	16.6
O=C(NCC1COc2ccccc2O1)c1ccc(NC(=O)C(Cl)Cl)cc1 (configuration not stated)	.	.	.	-7.5	.	.	.
COc1ccc(OCC(=O)Nc2cccc(-c3nc4ccccc4[nH]3)c2)cc1	-1.3	1.9	7.1*	-4.6	11.8*	3.5	31.3*
CCOC(=O)C1CCCN(S(=O)(=O)NC[C@H]2O[C@@H](n3cnc4c(N)ncnc43)[C@H](O)[C@@H]2O)C1 (some centres not stated)	-1.5	-1.9	-1.1	1.4	.	.	.
Cc1ccc(N2CC(c3nc4ccccc4[nH]3)CC2=O)c(C)c1 (configuration not stated)	1.4	1.0	8.3*	-5.0	9.2*	-5.2	9.9
Cc1ccc(NS(=O)(=O)c2c(C)[nH]c(C)c2C(=O)N2CCCCC2)cc1Cl	0.7	1.1	21.9*	1.6	32.1*	2.2	11.7
Clc1ccc(OCc2nnc3n2CCCCC3)c(Cl)c1	-0.1	-2.4	16.2*	-3.2	35.7*	0.0	17.7*
COc1ccc(-n2c(SCC(=O)Nc3ccc(Cl)cc3)nc(O)c(Cc3ccccc3)c2=O)cc1	-1.8	0.4	47.5*	-0.1	69.9*	-9.9	34.6*
N=c1c2c(-c3ccccc3)c(-c3ccccc3)n(CCc3ccccc3)c2ncn1C1CCC(O)CC1 (configuration not stated)	.	.	.	-2.6	.	.	.
CN(CC(=O)Nc1ccc(Cl)cc1)C(=O)CCc1ccccc1	-1.0	3.1	19.7*	-4.3	39.2*	-4.7	17.8*
O=C(Nc1cccc(F)c1)O[C@@H]1CC[C@@]23CCCN2C(=O)CCC[C@H]3C1	.	.	.	-4.2	.	.	.
CSc1ccc(-c2cnc(N3CCC(C(N)=O)CC3)s2)cc1	.	.	.	0.5	.	.	.
O=C(O)c1cc(S(=O)(=O)Nc2cccc3ccccc23)c(Cl)cc1Cl	0.1	-0.8	-0.3	5.9	.	.	.
Cc1ccccc1CN1CCCCC(NC(=O)c2ccccc2)C1=O (configuration not stated)	.	.	.	1.6	.	.	.
CCc1cc(=O)oc2cc(C)cc(OC(C)C(=O)NC(Cc3c[nH]c4ccc(O)cc34)C(=O)O)c12 (configuration not stated)	-0.8	-7.2	5.8*	-3.6	13.4*	-5.8	5.3
CCNC(=S)NNC(=O)c1ccc(=O)n(Cc2ccccc2)c1	-2.6	1.6	22.5*	-3.5	37.2*	1.1	21.5*
Cc1ccc(C2/C(=C(/O)c3cnn(-c4ccccc4)c3C)C(=O)C(=O)N2CCN2CCOCC2)o1 (configuration not stated)	-0.6	0.2	-1.2	-5.8	.	.	.
SMILES	PG9 Ab binder	Rin1 Abl inh	Tb MetRS inh	Rev-erbA mod	Tb MetRS conf	Jurkat tox	Tb MetRS inh FP
O=C(NCCCCCCNC(=O)c1ccccc1O)c1ccccc1O	0.8	0.0	6.7*	7.1	13.6*	7.8	6.3
O=S(=O)(c1ccc2nc(SCc3ccc(Cl)cc3)[nH]c2c1)N1CCOCC1	-0.1	-1.7	12.4*	-2.8	17.9*	0.0	18.6*
O=C(CSc1nnc(-c2ccccc2)n1-c1ccc(Cl)cc1)c1ccccc1Br	.	.	.	-5.0	.	.	.
O=C(Cc1ccccc1)N/N=C/C=C/c1ccccc1[N+](=O)[O-]	-3.9	-1.9	7.0*	-4.7	10.9*	7.6	9.8
Cc1nc(SCC(=O)NCc2ccco2)c2c(C)c(C)sc2n1	-2.9	-2.0	-0.1	-2.5	.	.	.
CCOC(=O)C(/C=C(\C#N)C(=O)OCC)=C(/N)N1CCN(c2ccc(Cl)cc2)CC1	-0.3	1.9	40.4*	3.6	49.4*	-2.7	24.2*
CCOc1ccc(CN2CCN(Cc3cc4ccccc4[nH]3)CC2CCO)cc1 (configuration not stated)	-1.4	2.6	14.1*	-5.0	25.8*	5.3	12.6
O=C1O[C@H](C(O)CO)C(O)=C1O (some centres not stated)	.	.	.	-7.2	.	.	.
O=C(CSc1nnc(Cc2ccc(Cl)cc2)o1)Nc1ccccc1	1.9	-1.4	7.5*	-2.7	13.7*	0.7	9.7
Cc1ccc(NC(=O)CN(C)C(=O)Cc2ccc(Cl)cc2Cl)cc1	-3.2	-0.7	53.8*	6.2	66.9*	-2.5	42.0*
COc1ccccc1C(=O)NC(=O)COC(=O)Cc1n[nH]c(=O)c2ccccc12	-2.7	2.6	-0.5	-0.9	.	.	.
CCOc1ccc(NC(=O)c2cc(-c3ccc(Cl)cc3)nc3ccccc23)cc1	.	.	.	5.7	.	.	.
Cc1ccc(S(=O)(=O)Nn2c(O)c(C=C3N=c4ccccc4=N3)sc2=S)cc1	-3.3	-1.8	77.7*	0.6	93.3*	-7.4	57.0*
COc1ccc(NC(=O)CC2C(=O)N(C)C(=S)N2CCc2ccccc2F)cc1 (configuration not stated)	-3.2	2.7	34.8*	4.7	45.8*	0.9	19.8*
O=S(=O)(c1ccc(F)cc1)N1CCN(C(=S)NC2CC2)CC1	-0.4	-1.6	0.1	-4.4	.	.	.
